Compound activity from PubChem BioAssay.
A1 apoptosis 2 – A1 inhibitors via caspase activation, primary screen, cell-based, luminescence, HTS, two replicates | AID 2465, 2010 | caspase activation, % (no concentration beside the values) | MEF A1-2A-BIM cells, caspase-Glo luminescence, 3 h; percent of clofoctol response, DMSO zero | 24,000 tested, under 10 active; in the data active = caspase activation above about 5.9%; inconclusive = no clear call, values can overlap the other calls; inactive = below about 2.2%
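Material: mouse embryonic fibroblasts co-expressing A1 and BIM (A1-2A-BIM), primed for A1 dependence / Quantity: 2500 cells/well / Buffer or medium: RPMI-1640 growth medium with 10% FBS / Doses: 50 nL compound per well, pinned / Schedule: 3 h compound exposure at 37 °C / Signal: Caspase-Glo luminescence (DEVD substrate) / Measure: Caspase-3/7 activation, seen as rise in luminescence signal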
INS-1E rescue – protection of INS-1E cells from cytokine death, primary screen, ATP luminescence, single point; INS-1E cytokine-induced death, 48 h; normalised: neutral wells 0, positive control 100; protection from cytokine-induced ATP loss, % at 10 µM; actives 0.1% (n = 20,000); AID 488910, 2010;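 active = mean replicate protection from cytokine-induced ATP loss at least 50% and at least 75% of replicates each reaching 50%; inconclusive = meets only one of the two criteria, mean or replicate share; inactive = fails both the mean and replicate share criteria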
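Assay system – rat INS-1E insulinoma cell line · Quantity – 8000 cells per well · Buffer or medium – RPMI without phenol red, 5% FBS · Schedule – 48 h co-treatment, 10 min post-lysis read · Technique – luminescent ATP assay (CellTiter-Glo)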
T cruzi intra – inhibitors of intracellular Trypanosoma cruzi, primary screen, cell-based, plate reader, single point, set 2 | intracellular Trypanosoma cruzi in host cells | actives 4.9% (n = 22,000) | activity score (inhibition), % at 5.01 µM; in the data active = activity score above about 55%; inconclusive = no clear call, values can overlap the other calls;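 note: parasites and compound incubated about four days before reading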
Of the large screens only hits and unclear results are named; the others gave an inactive call. Shown is part of a subset that was picked to be rich in hits.

COc1cc(Cl)c(/C=N/NC(=O)c2cccc(C(=O)NO)c2)c(Cl)c1OC	none
O=C1c2ccccc2C(=O)N1[C@@H]1CCN(Cc2cccc(OCCO)c2)C1	none (no result: INS-1E rescue, T cruzi intra)
COc1ccc(CN(C)C[C@@H]2Oc3ccc(NC(=O)Nc4ccc(C(F)(F)F)cc4)cc3CC(=O)N([C@@H](C)CO)C[C@@H]2C)cc1	none
O=C(CCCCCCC(=O)N/N=C\c1cccc(Br)c1)NO	INS-1E rescue 68 (no result: A1 apoptosis 2)
C[C@H]1CN([C@@H](C)CO)C(=O)c2cccc(NC(=O)c3ccc(-c4nccs4)cc3)c2O[C@H]1CN(C)Cc1ccc(Cl)c(Cl)c1	T cruzi intra 62
C[C@@H]1CN([C@H](C)CO)C(=O)Cc2cc(NS(=O)(=O)c3ccc(Cl)cc3)ccc2O[C@H]1CN(C)CC1CCCCC1	T cruzi intra 65
C[C@@H]1CCCCO[C@H](CN(C)CC2CCCCC2)[C@@H](C)CN([C@H](C)CO)C(=O)c2cc(NC(=O)Nc3ccc(C(F)(F)F)cc3)ccc2O1	T cruzi intra 70
C[C@H](CO)N1C[C@H](C)[C@H](CN(C)Cc2ccc(Oc3ccccc3)cc2)Oc2c(NC(=O)c3cnccn3)cccc2C1=O	T cruzi intra 69
Cc1noc(C)c1S(=O)(=O)Nc1ccc2c(c1)C(=O)N([C@H](C)CO)C[C@@H](C)[C@@H](CN(C)Cc1ccc(C(=O)Nc3ccccc3N)cc1)O2	T cruzi intra 65
COC(=O)CCCCCCC(=O)N/N=C/c1cn(Cc2ccccc2)c2ccccc12	none (no result: A1 apoptosis 2)
O=C(CCCCC(=O)N/N=C/C1=CCCCC1)NO	none (no result: A1 apoptosis 2)
COc1ccc([Si](C)(C)[C@@H]2[C@@H](CCn3cc(CCO)nn3)O[C@]3(C(=O)N(C)c4c(Br)cc(C)cc43)[C@H]2C)cc1	none (no result: INS-1E rescue, T cruzi intra)
O=C(N/N=C/c1ccc(F)cc1)c1ccccc1O	none
CC(C)(C)OC(=O)N1CCC[C@H]1/C=N/NC(=O)CCCCCCC(=O)O	none (no result: A1 apoptosis 2)
O=C(NO)c1ccc(C(=O)N/N=C/c2ccc3ccccc3n2)cc1	none (no result: INS-1E rescue, T cruzi intra)
C[C@@H]1CN([C@H](C)CO)C(=O)c2cccc(N(C)C)c2O[C@@H]1CN(C)Cc1ccc(C(=O)Nc2ccccc2N)cc1	none (no result: A1 apoptosis 2)
C[C@@H]1CN([C@H](C)CO)C(=O)c2cccc(NC(=O)Nc3ccccc3)c2O[C@@H]1CN(C)Cc1ccc(Cl)c(Cl)c1	none (no result: A1 apoptosis 2)
CC(C)(C)OC(=O)Nc1ccc(/C=N/NC(=O)c2cccc(C(=O)NO)c2)cc1	none (no result: A1 apoptosis 2)
[N-]=[N+]=Nc1ccc(NC(=O)c2ccccc2)cc1	none (no result: INS-1E rescue, T cruzi intra)
O=C(NO)c1cccc(C(=O)N/N=C/c2ccc3ccccc3n2)c1	none
C[C@H]1CN([C@@H](C)CO)C(=O)c2cccc(NC(=O)Nc3ccc(C(F)(F)F)cc3)c2O[C@H]1CN(C)C(=O)Nc1ccccc1	none
O=C(CCCCC(=O)N/N=C/c1cccc(B(O)O)c1)NO	none (no result: INS-1E rescue, T cruzi intra)
C[C@H](CO)N1C[C@H](C)[C@H](CN(C)Cc2ccc(C(=O)Nc3ccccc3N)cc2)Oc2ccc(NC(=O)Nc3ccc4c(c3)OCO4)cc2C1=O	T cruzi intra 74
C[C@@H]1CN([C@H](C)CO)C(=O)c2cccc(NC(=O)c3nc4ccccc4s3)c2O[C@@H]1CN(C)Cc1ccc(C(=O)Nc2ccccc2N)cc1	none (no result: INS-1E rescue, T cruzi intra)
Cc1ccc(S(=O)(=O)N(C)C[C@H]2Oc3c(NC(=O)c4nc5ccccc5s4)cccc3C(=O)N([C@H](C)CO)C[C@@H]2C)cc1	T cruzi intra 88.9 (no result: A1 apoptosis 2)
C[C@H]1CN([C@@H](C)CO)C(=O)Cc2cc(NC(=O)Nc3ccc4c(c3)OCO4)ccc2O[C@@H]1CN(C)Cc1ccccc1	none (no result: A1 apoptosis 2)
C[C@H](CO)N1C[C@H](C)[C@@H](CN(C)Cc2ccc(-c3ccccc3)cc2)Oc2ccc(NC(=O)Nc3ccc(F)cc3)cc2C1=O	none
C[C@@H]1CN([C@H](C)CO)C(=O)c2cccc(NC(=O)CCCCCC(=O)Nc3ccccc3N)c2O[C@H]1CN(C)Cc1ccc(Cl)c(Cl)c1	none (no result: INS-1E rescue, T cruzi intra)
C[C@H](CO)N1C[C@H](C)[C@H](CN(C)C(=O)Nc2cccc3ccccc23)Oc2ncc(-c3cccc(F)c3)cc2C1=O	none (no result: INS-1E rescue)
C[C@@H]1CN([C@H](C)CO)C(=O)c2cccc(NC(=O)c3ccncc3)c2O[C@@H]1CN(C)Cc1ccc(Oc2ccccc2)cc1	T cruzi intra 81
C[C@@H]1CN([C@@H](C)CO)C(=O)c2cccc(NS(=O)(=O)c3ccc(F)cc3)c2O[C@@H]1CN(C)Cc1ccc(-c2ccccc2)cc1	T cruzi intra 66
